One assay has as its system Leishmania amazonensis. The assay is described as follows: Antileishmanial activity against Leishmania amazonensis MHOM/BR/76/LTB-012 axenic amastigotes after 72 hrs by MTT assay. In kind it is functional, organism-based. The note with it: MHOM/BR/76/LTB-012, 72 h. Put shortly: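 Axenic amastigotes kept by weekly subpassage in MAA/20 medium, 32 ± 1 °C, 5% CO2. Seeded in 96-well plates. Compounds in DMSO tested at four concentrations (50–0.05 µg/mL or 50–0.2 µg/mL, depending on compound) for 72 h. MTT added for 4 h, stopped with 2-propanol/SDS, OD read at 570 nm. % inhibition computed against untreated control; IC50 from inhibition curve. Triplicates; amphotericin B reference.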

Assay [1] is described as follows: Cytotoxicity against mouse peritoneal macrophages assessed as cell viability after 48 hrs by hematocytometer. In kind it is cell-based. As to conditions: Peritoneal macrophage cell.
For a further assay, the system named is Vero. Kind of assay: Cytotoxicity against african green monkey Vero cells assessed as [3H]-hypoxanthine incorporation after 48 hrs. The assay is classed as cell-based. The note with it: Chlorocebus sabaeus. Put shortly:
(§1)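 Cells grown in RPMI with 10% fetal calf serum and exposed to serial compound dilutions for 48 h. Growth measured by [3H]-hypoxanthine incorporation relative to untreated control cultures. Inhibition percentages plotted versus concentration; IC50 read graphically.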

The next assay concerns MCF7. Kind of assay: Cytotoxicity against human MCF7 cells assessed as [3H]-hypoxanthine incorporation after 48 hrs. The assay is classed as cell-based. In outline:
as §1

For `CCC[C@H](C)OC(=O)/C=C/c1ccc(O)c(O)c1`, the IC50 with Leishmania amazonensis came out at 2 µM; in assay [1] it was 72 µM; in the assay with Vero it was 62 µM; with MCF7 it was 14 µM.
For `CCCCC[C@H](C)OC(=O)/C=C/c1ccc(O)c(O)c1`, in that order: 10 µM, 16.1 µM, 89.8 µM and 10.6 µM.
Taken in the same sequence, the figures for `CCCCCCC[C@H](C)OC(=O)/C=C/c1ccc(O)c(O)c1` were 1.8 µM, 12.7 µM, 31 µM and 3.2 µM.
Turning to `O=C1OC[C@H]([C@H](O)c2ccc3c(c2)OCO3)[C@H]1Cc1ccc2c(c1)OCO2`, the IC50 came out at 79.4 µM in the assay on Leishmania amazonensis, 114 µM in the assay with Vero and 151 µM in the assay on MCF7.
For `C[C@@H]1[C@H](O)[C@@H](C)/C=C/C=C/C=C/C=C/C=C/C=C/C=C/[C@H](O[C@@H]2O[C@H](C)[C@@H](O)[C@H](N)[C@@H]2O)C[C@@H]2O[C@](O)(C[C@@H](O)C[C@@H](O)[C@H](O)CC[C@@H](O)C[C@@H](O)CC(=O)O[C@H]1C)C[C@H](O)[C@H]2C(=O)O` [AMPHOTERICIN B], the IC50 in the assay on Leishmania amazonensis came to 0.11 µM; in assay [1], 3.6 µM.
Turning to `O=C(O)/C=C/c1ccc(O)c(O)c1` [CAFFEIC ACID], the concentration for half-maximal inhibition (IC50) with Leishmania amazonensis was 17.8 µM; in assay [1] it was above 550 µM; in the assay with Vero it was above 550 µM; with MCF7, above 550 µM.
In the case of `OC[C@H](Cc1ccc2c(c1)OCO2)[C@H](CO)Cc1ccc2c(c1)OCO2` [DIHYDROCUBEBIN], the IC50 was above 140 µM in the assay with Leishmania amazonensis, 83.8 µM in the assay on Vero and 89.4 µM with MCF7.
Turning to `O=C(CC(CO)C(=O)c1ccc2c(c1)OCO2)c1ccc2c(c1)OCO2` (stereo not given) [JUSTIFLORINOL], the IC50 is above 140 µM with Leishmania amazonensis, above 281 µM in the assay with Vero and 140 µM with MCF7.
Regarding `O=C1OC[C@H]([C@H](O)c2ccc3c(c2)OCO3)[C@H]1C(=O)c1ccc2c(c1)OCO2` [SANGUINOLIGNAN A], the IC50 is 36.7 µM in the assay on Leishmania amazonensis, above 260 µM in assay [1], 109 µM with Vero and 146 µM in the assay with MCF7.
As for `O=C1OC[C@@H]([C@H](O)c2ccc3c(c2)OCO3)[C@H]1C(=O)c1ccc2c(c1)OCO2` [SANGUINOLIGNAN B], the results for the IC50 in the assay with Leishmania amazonensis, with Vero and with MCF7 were above 130 µM, above 260 µM and 250 µM, respectively.
Take `COc1ccc([C@@H](OC(C)=O)[C@H]2COC(=O)[C@@H]2C(=O)c2ccc3c(c2)OCO3)cc1OC` [SANGUINOLIGNAN C]: the results for the IC50 with Leishmania amazonensis, in the assay on Vero and in the assay with MCF7 were 105 µM, above 226 µM and 79.2 µM, respectively.
Taken in the same sequence, the figures for `CC(=O)O[C@H](c1ccc2c(c1)OCO2)[C@H]1C(=O)OC[C@@H]1C(=O)c1ccc2c(c1)OCO2` [SANGUINOLIGNAN D] were 69.7 µM, 82.1 µM and 17.1 µM.

The values are drawn from ChEMBL document CHEMBL1641391, “Caffeic acid esters and lignans from Piper sanguineispicum” (J Nat Prod, 2010).
